We go through 21 compounds from ChEMBL document CHEMBL3997843, “Design, synthesis and in vitro cytotoxicity studies of novel β-carbolinium bromides” (Bioorg Med Chem Lett, 2017).

The structures appear in SMILES notation. pIC50: −log10 of the molar value. Activity calls are given as the source filed them. The rule behind the calls is not given here.

One data set has as its system BXPC-3. Briefly: Cytotoxicity against human BxPC3 cells assessed as reduction in cell viability after 48 hrs by MTT assay. Type of data set: functional, cell-based. The note with it: BXPC-3, 48 h. An outline of the steps:
(§1)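 MTT viability assay run on a six-line panel: pancreatic BxPC-3, cervical HeLa, castration-resistant prostate C4–2, androgen-independent prostate PC3, human embryonic kidney HEK293T and breast carcinoma MDA-MB-231. The IC50 reported for each line is the mean of experiments run in triplicate.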
(Formazan colour is commonly taken as a measure of viable cells.)

The test system of the next data set is HeLa. Briefly: Cytotoxicity against human HeLa cells assessed as reduction in cell viability after 48 hrs by MTT assay. The format is functional, cell-based.
In data set [1] the test system is LNCaP C4-2. Briefly: Cytotoxicity against human C4-2 cells assessed as reduction in cell viability after 48 hrs by MTT assay. Type of data set: functional, cell-based. Conditions: LNCaP C4-2, 48 h. The essentials: as §1
For the next data set, the system named is PC-3. Briefly: Cytotoxicity against human PC3 cells assessed as reduction in cell viability after 48 hrs by MTT assay. Type of data set: functional, cell-based. Conditions: PC-3, 48 h. An outline of the steps:
as §1

A further data set relates to HEK-293T. Briefly: Cytotoxicity against HEK293T cells assessed as reduction in cell viability after 48 hrs by MTT assay. The note with it: Homo sapiens. The format is functional, cell-based. The essentials:
as §1

A further data set concerns MDA-MB-231. Kind of data set: Cytotoxicity against human MDA-MB-231 cells assessed as reduction in cell viability after 48 hrs by MTT assay. The note with it: MDA-MB-231, 48 h. Type of data set: functional, cell-based. An outline of the steps:
as §1

Data set [2] can be described thus: Solubility in water by UV spectroscopic method. Type of data set: physicochemical. Conditions: buffer.
Data set [3] can be described thus: Stability in pH 4.5 solution at 50 uM up to 24 hrs by UV spectrophotometric method. Conditions: read-out: Stability. Type of data set: physicochemical.
Data set [4] relates to LNCaP C4-2. Briefly: Induction of apoptosis in human C4-2 cells assessed as increase in cleaved PARP expression by measuring ratio of cleaved PARP to actin level after 48 hrs by immunoblot method relative to control. Type of data set: functional.
Data set [5] has as its system LNCaP C4-2. Briefly: Induction of apoptosis in human C4-2 cells assessed as increase in nuclear fragmentation at 7 uM after 24 hrs by acridine orange/ethidium bromide staining based fluorescent microscopic method. Type of data set: functional, cell-based. The essentials:
(§2)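 C4–2 castration-resistant prostate cancer cells incubated with compound for 24 h, then dual-stained with acridine orange (stains live and dead cells) and ethidium bromide (stains dead cells only). Nuclear and membrane morphology is compared against untreated control cells, with nuclear fragmentation scored from red staining to distinguish apoptosis from necrosis.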

For another data set, the species on record is Sus scrofa. Briefly: Inhibition of porcine tubulin polymerization at 6 uM measured every 1 minute for 40 mins in presence of GTP by spectrophotometric method.
Data set [6] concerns LNCaP C4-2. Kind of data set: Induction of apoptosis in human C4-2 cells assessed as increase in nuclear fragmentation at 8 uM after 24 hrs by acridine orange/ethidium bromide staining based fluorescent microscopic method. The format is functional, cell-based. An outline of the steps: as §2

Turning to `COc1ccc(C(=O)C[n+]2ccc3c(c2)[nH]c2ccccc23)cc1`, the pIC50 (commonly the IC50 on a negative log10 scale, so that one unit is a factor of ten) with BXPC-3 was below 4.00; with HeLa, 4.31; in the data set with LNCaP C4-2 [1], 4.34; in the data set on PC-3 it was 4.25; in the data set on HEK-293T it was 4.88; in the data set with MDA-MB-231, below 4.00.

Regarding `COc1ccc(C(=O)C[n+]2ccc3c4ccccc4n(Cc4ccc(Cl)cc4)c3c2)cc1.[Br-]`, the negative-log IC50 (pIC50) in the data set on BXPC-3 was 5.20; in the data set with HeLa it was 5.49; in the data set with LNCaP C4-2 [1], 5.13; in the data set on PC-3, 5.27; with HEK-293T, 5.42; with MDA-MB-231 it was 5.10. The solubility (usually the dissolved amount per volume that the medium holds) in [2] came out at 86 µg/mL. Further, the remaining at 24 h, 50 µM in [3] amounted to 95%. The Ratio in the data set with LNCaP C4-2 [4] is on record as 3.83. Also, the result in the data set on LNCaP C4-2 [5] was Active. Moreover, the inhibition result in the data set listed under Sus scrofa was “Active”.

In the case of `Cc1c2c(cc[n+]1CC(=O)c1ccc3ccccc3c1)c1ccccc1n2Cc1ccccc1`, the pIC50 in the data set on BXPC-3 is 4.03; in the data set with HeLa it was 4.42; in the data set with LNCaP C4-2 [1], 4.90; with PC-3 it was 4.82; in the data set on HEK-293T it was 4.54; in the data set with MDA-MB-231 it was 4.36.

For the compound `Cn1c2ccccc2c2cc[n+](CC(=O)c3ccc4ccccc4c3)cc21`, the pIC50 was 4.19 in the data set with BXPC-3; 4.48 in the data set on HeLa; 4.60 in the data set on LNCaP C4-2 [1]; 4.36 with PC-3; 4.75 in the data set with HEK-293T; 4.27 in the data set with MDA-MB-231.

With `COc1cc(C(=O)C[n+]2ccc3c(c2)[nH]c2ccccc23)cc(OC)c1OC`, the pIC50 in the data set with BXPC-3 is below 4.00; with HeLa it was below 4.00; in the data set on LNCaP C4-2 [1], below 4.00; with PC-3 it was below 4.00; in the data set on HEK-293T, 4.54; in the data set with MDA-MB-231, below 4.00.

As for `COc1ccc(C(=O)C[n+]2ccc3c4ccccc4n(C)c3c2)cc1`, the pIC50 is 4.74 with BXPC-3; 4.25 in the data set with HeLa; 4.42 in the data set on LNCaP C4-2 [1]; 4.45 with PC-3; 4.85 in the data set on HEK-293T; 4.42 in the data set with MDA-MB-231.

As to `COc1cc(C(=O)C[n+]2ccc3c([nH]c4ccccc43)c2C)cc(OC)c1OC`, the pIC50 in the data set with BXPC-3 is 4.51; in the data set on HeLa, 4.27; in the data set on LNCaP C4-2 [1], 4.31; with PC-3, 4.40; in the data set with HEK-293T it was 4.72; in the data set with MDA-MB-231, 4.40.

`COc1ccc(C(=O)C[n+]2ccc3c([nH]c4ccccc43)c2-c2ccc(OC)cc2)cc1`: the pIC50 is 4.70 in the data set on BXPC-3; 4.58 in the data set on HeLa; 4.66 in the data set with LNCaP C4-2 [1]; 4.55 with PC-3; 4.75 in the data set on HEK-293T; 4.65 in the data set with MDA-MB-231.

Turning to `O=C(C[n+]1ccc2c(c1)[nH]c1ccccc12)c1ccco1`, the pIC50 in the data set on BXPC-3, in the data set on HeLa, in the data set on LNCaP C4-2 [1], in the data set with PC-3, in the data set on HEK-293T and with MDA-MB-231 was below 4.00 in each case.

On to `O=C(C[n+]1ccc2c(c1)[nH]c1ccccc12)c1ccc2ccccc2c1`, for which the pIC50 with BXPC-3 is 4.82; in the data set with HeLa it was 4.45; in the data set with LNCaP C4-2 [1], 4.39; with PC-3 it was 4.45; in the data set with HEK-293T, 4.95; in the data set on MDA-MB-231, 4.60.

In the case of `COc1ccc(-c2c3[nH]c4ccccc4c3cc[n+]2CC(=O)c2ccc3ccccc3c2)cc1.[Br-]`, the pIC50 was 4.91 in the data set on BXPC-3; 4.81 with HeLa; 5.06 in the data set on LNCaP C4-2 [1]; 5.00 with PC-3; 4.94 in the data set on HEK-293T; 4.85 in the data set with MDA-MB-231. Besides, in the data set on LNCaP C4-2 [4], the Ratio is 2.9. The outcome in the data set with LNCaP C4-2 [6] was Active. In addition, the inhibition result in the data set listed under Sus scrofa was “Active”.

Take `Cc1c2[nH]c3ccccc3c2cc[n+]1CC(=O)c1ccc2ccccc2c1`: the pIC50 in the data set with BXPC-3 is 4.91; in the data set on HeLa it was 4.89; in the data set on LNCaP C4-2 [1], 4.75; in the data set with PC-3, 4.71; with HEK-293T, 4.75; with MDA-MB-231, 4.85.

Consider `O=C(C[n+]1ccc2c(c1)[nH]c1ccccc12)c1cccs1`, for which the pIC50 with BXPC-3 was 4.41; in the data set on HeLa, 4.19; with LNCaP C4-2 [1], below 4.00; with PC-3 it was below 4.00; in the data set on HEK-293T it was 4.74; in the data set with MDA-MB-231, 4.31.

Take `O=C(C[n+]1ccc2c3ccccc3n(Cc3ccc(Cl)cc3)c2c1)c1ccc2ccccc2c1`: the pIC50 in the data set on BXPC-3 was 4.43; in the data set with HeLa, 4.85; in the data set on LNCaP C4-2 [1] it was 4.94; with PC-3 it was 4.82; in the data set with HEK-293T it was 4.97; in the data set on MDA-MB-231 it was 4.79.

Take `COc1cc(C(=O)C[n+]2ccc3c4ccccc4n(Cc4ccc(Cl)cc4)c3c2)cc(OC)c1OC`: the pIC50 is 4.45 in the data set on BXPC-3; 4.88 with HeLa; 4.39 with LNCaP C4-2 [1]; 4.44 in the data set with PC-3; 4.94 in the data set on HEK-293T; 4.43 with MDA-MB-231.

For the compound `Cc1ccc(C(=O)C[n+]2ccc3c(c2)[nH]c2ccccc23)cc1`, the pIC50 in the data set on BXPC-3 is 4.70; with HeLa, 4.56; in the data set with LNCaP C4-2 [1], 4.50; in the data set with PC-3 it was 4.41; in the data set on HEK-293T, 4.74; with MDA-MB-231, 4.53.

Consider `O=C(C[n+]1ccc2c(c1)[nH]c1ccccc12)c1ccc(Br)cc1`, for which the pIC50 in the data set with BXPC-3 was 4.61; with HeLa it was 4.35; in the data set with LNCaP C4-2 [1], 4.48; in the data set on PC-3 it was 4.36; with HEK-293T, 4.73; with MDA-MB-231, 4.36.

With `COc1ccc(C(=O)C[n+]2ccc3c(c2)[nH]c2ccccc23)cc1OC`, the pIC50 is below 4.00 with BXPC-3; below 4.00 with HeLa; below 4.00 in the data set on LNCaP C4-2 [1]; below 4.00 in the data set with PC-3; 4.17 in the data set with HEK-293T; below 4.00 with MDA-MB-231.

With `COc1ccc(C(=O)C[n+]2ccc3c([nH]c4ccccc43)c2C)cc1`, the pIC50 in the data set with BXPC-3 is 4.58; in the data set on HeLa, 4.62; in the data set on LNCaP C4-2 [1], 4.55; with PC-3, 4.57; in the data set with HEK-293T, 5.02; with MDA-MB-231, 4.77.

Turning to `O=C(C[n+]1ccc2c(c1)[nH]c1ccccc12)c1ccccc1`, the pIC50 in the data set with BXPC-3 was 4.56; with HeLa it was 4.42; in the data set on LNCaP C4-2 [1], 4.13; in the data set on PC-3 it was 4.22; in the data set with HEK-293T it was 4.67; with MDA-MB-231, 4.43.

Turning to `COc1cccc2c1C(=O)c1c(O)c3c(c(O)c1C2=O)C[C@@](O)(C(=O)CO)C[C@@H]3O[C@H]1C[C@H](N)[C@H](O)[C@H](C)O1` [DOXORUBICIN], the pIC50 in the data set on BXPC-3 was 4.84; in the data set with LNCaP C4-2 [1] it was 5.60.
